From ChEMBL document CHEMBL1773068, “Drug to genome to drug: discovery of new antiplasmodial compounds” (J Med Chem, 2011)
The source made the active and inactive calls. The rule behind the calls is not given here.

Experiments:
[1] = tested on: Plasmodium falciparum; test: Antiplasmodial activity against chloroquine-susceptible Plasmodium falciparum GHA strain infected in human erythrocytes after 72 hrs by spectrophotometry; type: functional, organism-based
Summary of the method: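 P. falciparum cultured in human A+ erythrocytes in RPMI-1640 with 10% human serum, 37 °C, low oxygen (3% O2, 4% CO2, 93% N2). Infected red cell suspension (1% parasitemia, 2% hematocrit) incubated with compounds 72 h, then frozen. Growth read by Malstat method: NBT/PES added, 2 h in dark, absorbance at 655 nm. IC50 from duplicate determinations.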

[2] = tested on: MRC5; test: Cytotoxicity against human MRC5 SV2 cells after 72 hrs; type: cell-based; details: MRC5, 72 h
Summary of the method: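 MRC-5 SV2 human fetal lung fibroblasts grown in MEM with L-glutamine, NaHCO3 and 5% FCS at 37 °C, 5% CO2. 10^4 cells/well seeded onto prediluted compounds, 72 h at 37 °C. Viability by resazurin added for 24 h, fluorescence at ex 530/em 590 nm. IC50 from duplicate determinations.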

[3] = tested on: Plasmodium falciparum; test: Inhibition of Plasmodium falciparum GHA strain PDE assessed as inhibition of cAMP hydrolysis at 20 uM after 6 hrs by time resolved fluorescence resonance energy transfer-based assay
Summary of the method: (§1)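 Parasite lysate (2 μL, ~400 000 parasites) incubated with cAMP (150 nM) and inhibitor at 20 μM (4% DMSO final) for 6 h at 37 °C. Buffer: 50 mM Tris-HCl pH 7.4, 6 mM MgCl2, 1 mM MnCl2, 4 mM DTT. Residual cAMP measured by competitive HTRF (d2-labelled cAMP vs anti-cAMP cryptate), 665/620 nm ratio after 1 h at room temperature. Duplicates, each read twice.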

[4] = tested on: Plasmodium falciparum; test: Inhibition of Plasmodium falciparum GHA strain PDE assessed as inhibition of cGMP hydrolysis at 20 uM after 6 hrs by time resolved fluorescence resonance energy transfer-based assay
Summary of the method: as §1, with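 “cGMP” for “cAMP”, “anti-cGMP” for “anti-cAMP”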

Row | Structure (SMILES) | IC50 ([1]; read-out: IC50) | inhibition [3] | inhibition [4] | IC50 ([1]; read-out: pIC50 (converted)) | IC50 [2]
1 | O=C1[C@H]2Cc3c([nH]c4ccccc34)[C@@H](c3ccc4c(c3)OCO4)N2C(=O)CN1c1ccc(Cl)cc1 | 60 µM |  |  |  | > 64 µM
2 | NN1CC(=O)N2[C@H](c3ccc4c(c3)OCO4)c3[nH]c4ccccc4c3C[C@@H]2C1=O | > 64 µM |  |  |  | > 64 µM
3 | O=C1NCC(=O)N2[C@H](c3ccc4c(c3)OCO4)c3[nH]c4ccccc4c3C[C@H]12 [NORTADALAFIL] | > 64 µM |  |  |  | > 64 µM
4 | CC(C)(C)OC(=O)N1CCN(c2ccc(N3CC(=O)N4[C@H](c5ccc6c(c5)OCO6)c5[nH]c6ccccc6c5C[C@@H]4C3=O)cc2)CC1 | > 64 µM |  |  |  | > 64 µM
5 | O=C1[C@H]2Cc3c([nH]c4ccccc34)[C@@H](c3ccc4c(c3)OCO4)N2C(=O)CN1c1ccccc1 | > 64 µM |  |  |  | > 64 µM
6 | CCCOc1ccccc1-c1nc2[nH]nnc2c(=O)[nH]1 [ZAPRINAST] | 35 µM | Active | Active |  | 
7 | O=C1[C@H]2Cc3c([nH]c4ccccc34)[C@@H](c3ccc4c(c3)OCO4)N2C(=O)CN1c1cccs1 | > 64 µM |  |  |  | > 64 µM
8 | O=C1[C@H]2Cc3c([nH]c4ccccc34)[C@@H](c3ccc4c(c3)OCO4)N2C(=O)CN1c1ccc(C(F)(F)F)cc1 | > 64 µM |  |  |  | > 64 µM
9 | O=C1[C@H]2Cc3c([nH]c4ccccc34)[C@@H](c3ccc4c(c3)OCO4)N2C(=O)CN1c1cncnc1 | 56 µM |  |  |  | > 64 µM
10 | CN1CC(=O)N2[C@H](c3ccc4c(c3)OCO4)c3[nH]c4ccccc4c3C[C@@H]2C1=O [TADALAFIL] | > 64 µM |  |  |  | > 64 µM
11 | O=C1N[C@@H](COCc2ccccc2)C(=O)N2[C@H](c3ccc4c(c3)OCO4)c3[nH]c4ccccc4c3C[C@H]12 | > 64 µM |  |  |  | > 64 µM
12 | O=C1[C@H]2Cc3c([nH]c4ccccc34)[C@@H](c3ccc4c(c3)OCO4)N2C(=O)CN1C1CCNCC1 | 32 µM |  |  |  | > 64 µM
13 | O=C1[C@H]2Cc3c([nH]c4ccccc34)[C@@H](c3ccc4c(c3)OCO4)N2C(=O)CN1c1cccc(Cl)c1 | > 64 µM |  |  |  | > 64 µM
14 | O=C1[C@H]2Cc3c([nH]c4ccccc34)[C@@H](c3ccc4c(c3)OCO4)N2C(=O)CN1c1ccsc1 | > 64 µM |  |  |  | > 64 µM
15 | O=C1[C@H]2Cc3c([nH]c4ccccc34)[C@H](c3ccc4c(c3)OCO4)N2C(=O)CN1[C@@H]1CCN(Cc2ccccc2)C1 | 50 µM |  |  |  | > 64 µM
16 | O=C1N[C@@H](Cc2c[nH]c3ccccc23)C(=O)N2[C@H](c3ccc4c(c3)OCO4)c3[nH]c4ccccc4c3C[C@H]12 | 25 µM |  |  |  | 35 µM
17 | CC(C)(C)OC(=O)CC[C@@H]1NC(=O)[C@H]2Cc3c([nH]c4ccccc34)[C@@H](c3ccc4c(c3)OCO4)N2C1=O | 60 µM |  |  |  | > 64 µM
18 | CCCCN1CC(=O)N2[C@H](c3ccc4c(c3)OCO4)c3[nH]c4ccccc4c3C[C@@H]2C1=O | > 64 µM |  |  |  | > 64 µM
19 | Cc1cccc(N2CC(=O)N3[C@H](c4ccc5c(c4)OCO5)c4[nH]c5ccccc5c4C[C@@H]3C2=O)c1 | > 64 µM |  |  |  | > 64 µM
20 | CCCCc1ccc(N2CC(=O)N3[C@H](c4ccc5c(c4)OCO5)c4[nH]c5ccccc5c4C[C@@H]3C2=O)cc1 | > 64 µM |  |  |  | > 64 µM
21 | COc1ccc(N2CC(=O)N3[C@H](c4ccc5c(c4)OCO5)c4[nH]c5ccccc5c4C[C@@H]3C2=O)cc1 | > 64 µM |  |  |  | > 64 µM
22 | OCCN(CCO)c1nc(N2CCCCC2)c2nc(N(CCO)CCO)nc(N3CCCCC3)c2n1 [DIPYRIDAMOLE] | 64 µM | Active | Active |  | 

The next compounds have a lower IC50 ([1]; read-out: IC50) than those just listed; values first:

Row | IC50 ([1]; read-out: IC50) | inhibition [3] | inhibition [4] | IC50 ([1]; read-out: pIC50 (converted)) | Structure (SMILES) | IC50 [2]
23 | 23 µM |  |  |  | CC(C)(C)OC(=O)N1CCN(Cc2cccc(N3CC(=O)N4[C@H](c5ccc6c(c5)OCO6)c5[nH]c6ccccc6c5C[C@@H]4C3=O)c2)CC1 | > 64 µM
24 | 22 µM |  |  |  | O=C1[C@H]2Cc3c([nH]c4ccccc34)[C@@H](c3ccc4c(c3)OCO4)N2C(=O)CN1CCN1CCOCC1 | > 64 µM
25 | 22 µM |  |  |  | O=C1[C@H]2Cc3c([nH]c4ccccc34)[C@@H](c3ccc4c(c3)OCO4)N2C(=O)CN1c1cccnc1 | > 64 µM
26 | 19 µM |  |  |  | O=C1[C@H]2Cc3c([nH]c4ccccc34)[C@@H](c3ccc4c(c3)OCO4)N2C(=O)CN1c1ccc(CN2CCOCC2)cc1 | > 64 µM
27 | 16 µM |  |  |  | O=C1[C@H]2Cc3c([nH]c4ccccc34)[C@@H](c3ccc4c(c3)OCO4)N2C(=O)CN1CCc1ccc(O)cc1 | > 64 µM
28 | 12 µM |  |  |  | O=C1[C@H]2Cc3c([nH]c4ccccc34)[C@@H](c3ccc4c(c3)OCO4)N2C(=O)CN1[C@@H]1CCNC1 | > 64 µM
29 | 10 µM |  |  |  | O=C1[C@H]2Cc3c([nH]c4ccccc34)[C@@H](c3ccc4c(c3)OCO4)N2C(=O)CN1c1cccc(CN2CCNCC2)c1 | 8 µM
30 | 10 µM |  |  |  | O=C1[C@H]2Cc3c([nH]c4ccccc34)[C@@H](c3ccc4c(c3)OCO4)N2C(=O)CN1[C@H]1CCN(Cc2ccccc2)C1 | > 64 µM
31 | 9 µM |  |  |  | O=C1[C@H]2Cc3c([nH]c4ccccc34)[C@@H](c3ccc4c(c3)OCO4)N2C(=O)CN1Cc1ccc(N2CCOCC2)cc1 | > 64 µM
32 | 9 µM |  |  |  | O=C1[C@H]2Cc3c([nH]c4ccccc34)[C@@H](c3ccc4c(c3)OCO4)N2C(=O)CN1CCCn1ccnc1 | > 64 µM
33 | 9 µM |  |  |  | Cn1c2c(c3ccccc31)C[C@@H]1C(=O)N([C@@H]3CCN(Cc4ccccc4)C3)CC(=O)N1[C@@H]2c1ccc2c(c1)OCO2 | > 64 µM
34 | 8 µM |  |  |  | CN(CCCN1CC(=O)N2[C@H](c3ccc4c(c3)OCO4)c3[nH]c4ccccc4c3C[C@@H]2C1=O)Cc1ccccc1 | 8 µM
35 | 7 µM |  |  |  | O=C1[C@H]2Cc3c([nH]c4ccccc34)[C@@H](c3ccc4c(c3)OCO4)N2C(=O)CN1c1ccc(N2CCNCC2)cc1 | 8 µM
36 | 7 µM |  |  |  | CN(CCN1CC(=O)N2[C@H](c3ccc4c(c3)OCO4)c3[nH]c4ccccc4c3C[C@@H]2C1=O)Cc1ccccc1 | > 64 µM
37 | 7 µM |  |  |  | O=C1[C@H]2Cc3c([nH]c4ccc(Br)cc34)[C@@H](c3ccc4c(c3)OCO4)N2C(=O)CN1[C@@H]1CCN(Cc2ccccc2)C1 (mixture of isomers) | 10 µM
38 | 4 µM |  |  |  | Cn1ccnc1CN1CCC(N2CC(=O)N3[C@H](c4ccc5c(c4)OCO5)c4[nH]c5ccccc5c4C[C@@H]3C2=O)CC1 | 62 µM
39 | 4 µM |  |  |  | NCCCC[C@H]1NC(=O)[C@H]2Cc3c([nH]c4ccccc34)[C@@H](c3ccc4c(c3)OCO4)N2C1=O | > 64 µM
40 | 1.7 µM |  |  |  | O=C1[C@H]2Cc3c([nH]c4ccc(F)cc34)[C@@H](c3ccc4c(c3)OCO4)N2C(=O)CN1[C@@H]1CCN(Cc2ccccc2)C1 (mixture of isomers) | 17.8 µM
41 | 1.26 µM |  |  |  | O=C1[C@H]2Cc3c([nH]c4cc(F)ccc34)[C@@H](c3ccc4c(c3)OCO4)N2C(=O)CN1[C@@H]1CCN(Cc2ccccc2)C1 (mixture of isomers) | 16 µM
42 | 1 µM | Active | 60% |  | O=C1[C@H]2Cc3c([nH]c4ccccc34)[C@@H](c3ccc4c(c3)OCO4)N2C(=O)CN1C1CCN(Cc2ccccc2)CC1 | 7 µM
43 | 0.97 µM |  |  |  | O=C1[C@H]2Cc3c([nH]c4ncccc34)[C@@H](c3ccc4c(c3)OCO4)N2C(=O)CN1[C@@H]1CCN(Cc2ccccc2)C1 | 22 µM
44 | 0.5 µM | Active | 60% | 0.501 µM | O=C1[C@H]2Cc3c([nH]c4ccccc34)[C@@H](c3ccc4c(c3)OCO4)N2C(=O)CN1[C@@H]1CCN(Cc2ccccc2)C1 | 10 µM
